Common to all, as to details: Neutrophil
The nature of assay [1]: Antiinflammatory activity against human neutrophils assessed as inhibition of fMLP/CB-induced superoxide anion generation. The format is functional, cell-based. The procedure, abridged: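 Neutrophils (6 × 10^5/mL, dextran/Ficoll-isolated from healthy adults) with 0.5 mg/mL ferricytochrome c and 1 mM Ca2+, 2 min at 37 °C, compound or DMSO 5 min, cytochalasin B (1 µg/mL) 3 min, then fMLP 100 nM 10 min. SOD-inhibitable (100 U/mL) cytochrome c reduction at 550 nm, extinction coefficient 21.1/mM/10 mm; n = 4, mean ± SEM.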

Assay [2] can be described thus: Antiinflammatory activity against human neutrophils assessed as inhibition of fMLP/CB-induced elastase release. The class given is functional, cell-based. The procedure, abridged:
(§1)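 Human neutrophils from healthy adult volunteers' venous blood, isolated by dextran sedimentation, Ficoll Hypaque gradient and hypotonic erythrocyte lysis, held in Ca2+-free HBSS pH 7.4 at 4 °C. Cells (6 × 10^5/mL) with MeO-Suc-Ala-Ala-Pro-Val-p-nitroanilide (100 µM) equilibrated 2 min at 37 °C, compound 5 min, then fMLP (100 nM)/cytochalasin B (0.5 µg/mL). A405 monitored continuously; n = 4, mean ± SEM.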

Assay [3] is described as follows: Antiinflammatory activity against human neutrophils assessed as inhibition of fMLP/CB-induced elastase release at 10 ug/ml. The class given is functional. The procedure, abridged:
as §1

Molecules are shown by their SMILES. Values after ≈ are worked out from the molar mass of the structure shown.

For the compound `COc1ccc(CCN(C)C(=O)c2ccccc2)cc1`, the IC50 is 8.49 µg/mL (≈ 31.5 µM) in assay [1] and 7.48 µg/mL (≈ 27.8 µM) in assay [2].

With `CC(=O)/C=C/C=C/C(=O)NCC(C)C`, the values for the IC50 in assay [1] and in assay [2] were 4.2 µg/mL (≈ 21.5 µM) and 6.2 µg/mL (≈ 31.8 µM), respectively.

As to `COc1ccc(CCN(C)C(=O)/C=C/c2ccc(O)cc2)cc1` [AILANTHAMIDE], the IC50 was 3.71 µg/mL (≈ 11.9 µM) in assay [1] and 4.23 µg/mL (≈ 13.6 µM) in assay [2].

For `COc1c(O)ccc2c1cnc1c3cc4c(cc3ccc21)OCO4` [DECARINE], the values for the IC50 in assay [1] and in assay [2] were 1.29 µg/mL (≈ 4.04 µM) and 1.94 µg/mL (≈ 6.08 µM), respectively.

For the compound `c1ccc2c(c1)[I+]c1ccccc1-2` [DIPHENYLENEIODONIUM], the half-inhibitory concentration (IC50) in assay [1] came out at 0.54 µg/mL.

On to `COc1cc(C(=O)C(CO)c2ccc(O)c(OC)c2)ccc1O` (configuration not stated) [EVOFOLIN B], for which the IC50 in assay [1] came out at 5.34 µg/mL (≈ 16.8 µM); in assay [2] it was 6.15 µg/mL (≈ 19.3 µM).

For `COc1c2ccoc2nc2c(OC)cccc12` [GAMMA-FAGARINE], the IC50 in assay [1] was 7.17 µg/mL (≈ 31.3 µM). Moreover, in assay [3], the inhibition at 10 µg/mL is 19.1%.

With `O=C1OC[C@H](Cc2ccc3c(c2)OCO3)[C@H]1Cc1ccc2c(c1)OCO2` [HINOKININ], in assay [1], the IC50 was found to be 0.6 µg/mL (≈ 1.69 µM). The inhibition at 10 µg/mL in assay [3] was 24.7%.

As to `O=S(=O)(F)Cc1ccccc1` [PHENYLMETHYLSULFONYLFLUORIDE], the IC50 in assay [2] came out at 35.2 µg/mL (≈ 202 µM).

Regarding `COc1cc2ccc(=O)oc2cc1OC` [SCOPARONE], in assay [1], the IC50 was 8.25 µg/mL (≈ 40 µM). In assay [3], the inhibition at 10 µg/mL worked out at 43.1%.

Regarding `c1cc2c(cc1[C@H]1OC[C@H]3[C@@H]1CO[C@@H]3c1ccc3c(c1)OCO3)OCO2` [SESAMIN], the IC50 in assay [1] was 4.3 µg/mL (≈ 12.1 µM); in assay [2] it was 1.38 µg/mL (≈ 3.89 µM).

On to `CC1(C)C=Cc2cc3ccc(=O)oc3cc2O1` [XANTHYLETIN], for which the IC50 was 4.1 µg/mL (≈ 18 µM) in assay [1] and 5.53 µg/mL (≈ 24.2 µM) in assay [2].

The values are drawn from ChEMBL document CHEMBL1151815, “Amides and benzenoids from Zanthoxylum ailanthoides with inhibitory activity on superoxide generation and elastase release by neutrophils” (J Nat Prod, 2009).
